Compounds with a hit are over-represented: about 3.7% of the library has one in this group of screens.
KCNQ1 inh: inhibitors of human KCNQ1 channel, primary screen, cell-based, thallium flux, high-throughput | Potassium voltage-gated channel subfamily KQT member 1 (Homo sapiens), P51787 | CHO-K1 KCNQ1, FluxOR thallium flux fluorescence; hits give high values | B-score at 10 µM | actives 1.3% (n = 310,000);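 active = compounds whose thallium flux B-score, printed positive for inhibition, exceeds three library SD while starting fluorescence stays within three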;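 also: channel opened by potassium depolarization with thallium stimulus after 20 min compound exposure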
KCNK9 block: KCNK9 potassium channel inhibitors, primary screen, HEK293 cells, thallium flux; FluxOR thallium flux fluorescence; hits give low values; B-score at 10 µM; actives 1.2% (n = 310,000); AID 488922, 2010;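 active = ratio B-score over 3 SD below the library mean, with starting fluorescence within 5 SD of its mean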;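 also: negative B-score means less thallium flux so channel inhibition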
Target sequence (Q9NPC2 whole entry, looked up): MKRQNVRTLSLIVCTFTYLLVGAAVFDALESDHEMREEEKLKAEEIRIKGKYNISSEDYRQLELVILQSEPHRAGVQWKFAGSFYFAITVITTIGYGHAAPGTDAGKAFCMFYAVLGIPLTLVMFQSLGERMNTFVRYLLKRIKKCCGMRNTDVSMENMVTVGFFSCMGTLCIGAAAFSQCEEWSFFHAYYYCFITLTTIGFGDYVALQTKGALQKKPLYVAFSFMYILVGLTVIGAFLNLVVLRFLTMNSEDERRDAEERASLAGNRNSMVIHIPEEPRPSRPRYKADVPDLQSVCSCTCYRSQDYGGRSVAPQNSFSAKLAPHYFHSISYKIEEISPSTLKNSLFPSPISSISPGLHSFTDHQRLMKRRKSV
KCNK3 block: human KCNK3 channel inhibitors, primary screen, CHO cells, FluxOR thallium flux, B-score. FluxOR fluorescence; hits give low values. actives 0.84% (n = 340,000). B-score at 10 µM;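 active = B-score under library mean minus 4 SD, starting fluorescence ratio at most library mean plus 5 SD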;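 also: more negative B-score means stronger inhibition of thallium flux through KCNK3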
KCNQ1 pot: potentiators or activators of KCNQ1 channel, primary screen, cell-based, thallium flux, high-throughput. B-score at 10 µM. actives 0.35% (n = 310,000). Potassium voltage-gated channel subfamily KQT member 1 (Homo sapiens), P51787. CHO-K1 KCNQ1, thallium flux FluxOR fluorescence; hits give high values. AID 2648, 2010;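 active = fluorescence ratio B-score, a plate-corrected score, at least three library SD, with initial intensity B-score within 5 SD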
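assay system = KCNQ1-transfected CHO-K1 cells | medium = assay buffer with matched DMSO | probe or stimulus = depolarizing K+/Tl+ stimulus, K2SO4 and Tl2SO4 each 12.5 mM in 5x stock | dosing = single dose | incubation = dye 90 min, compound 20 min, room temperature | detection = kinetic FluxOR fluorescence, 10 s baseline plus 110 s post-stimulus | evaluation = ratio B score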
Kir21 block: inhibitors of mouse Kir2.1 inward-rectifier potassium channel. Inward rectifier potassium channel 2 (Mus musculus), P35561. HEK293-Kir2.1, FluxOR thallium flux fluorescence; hits give low values. B-score at 10 µM. actives 0.85% (n = 310,000);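 active = fluorescence ratio B-score at or below minus 3 SD of library scores, with starting-brightness B-score within 2 SD, cut at about -4.2 in these data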;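 also: channel flux triggered by added potassium and thallium sulfate stimulus; B-score of peak minus minimum fluorescence over baseline after thallium stimulus; more negative B-score means stronger Kir2.1 block with less thallium influx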
hERG rescue: hERG rescue from dofetilide block, primary screen, cell-based, CHO-hERG, FluxOR thallium flux, dofetilide IC70. dofetilide IC70 present. activation (rescue from dofetilide block), less the hit threshold, % at 10 µM. Voltage-gated inwardly rectifying potassium channel KCNH2 (Homo sapiens), Q12809. AID 1511, 2009. actives 0.51% (n = 310,000);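 active = activation above the mean of controls blocked by dofetilide plus 5 SD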;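 also: thallium influx through hERG after potassium depolarization seen as dye fluorescence rise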
An asterisk follows results filed as active; i = inactive; . = no result given; ! = not confirmed by another sample.

SMILES	KCNQ1 inh	KCNK9 block	KCNK3 block	KCNQ1 pot	Kir21 block	hERG rescue
O=C(Nc1ccc(Cl)c([N+](=O)[O-])c1)Nc1nc2ccccc2s1	9*	i	.	i	0.39	-8.8
COc1cccc(NC(=O)Cn2nnc(C(=O)NCCc3ccccc3)c2N)c1	i	i	i	i	-0.48	-6.4
C/C(=N\NC(=S)NC(C)C)c1ccccc1	i	i	i	i	2.1	-11.9
O=C(Nc1ccc(CN2CCOCC2)cc1)c1ccc(-c2cccc(Cl)c2)o1	i	i	i	i	-1.33	-29.9
CC(C)C(NC(=O)c1ccc(C(C)(C)C)cc1)C(=O)NCC1(N(C)C)CCCCC1 (centres undefined)	i	i	i	i	1.15	-5.0
Cc1ccc(C2=N/C(=C\c3c(C)nn(-c4ccccc4)c3N3CCCC3)C(=O)O2)cc1	9*	i	i	i	0.96	-17.9
CC1CCCCC1NC(=O)Cn1nc(-c2ccccc2)ccc1=O (centres undefined)	i	i	i	i	-0.04	4.9*
O=S(=O)(CCSc1ccccn1)c1nc2ccccc2s1	6*	i	i	i	0.75	-17.7
O=C(c1ccccc1)C(Nc1ccccn1)c1ccccc1 (centres undefined)	i	-7.05*	i	i	-1.73	-13.4
Cc1nc2c3cc(F)ccc3n(Cc3ccccc3F)c2s1	i	-8.04*	i	i	0.2	-5.7
O=C(c1ccccc1)C1Oc2ccccc2C2CC(c3cccs3)=NN12 (centres undefined)	i	i	i	i	1.03	-4.4
c1cncc(-c2nn[nH]n2)c1	i	i	i	i	-0.16	7.5*
Cc1onc(-c2ccccc2Cl)c1C(=O)Nc1nnc(-c2cccc([N+](=O)[O-])c2)s1	11*	i	i	i	1.24	-17.3
CCOc1ccccc1NC(=O)c1cccc(S(=O)(=O)N(Cc2ccccc2)c2ccccc2OC)c1	i	-6.86*	i	i	0.85	-8.1
CC1(C)CC(=O)CC(=NCC(=O)O)C1	i	i	i	i	1.9	4.7*
C[C@H](NC(=O)c1nc[nH]c1C(=O)N1CCc2ccccc2C1)c1ccccc1	.	.	i	.	.	.
OC(CNCCc1ccccc1)COc1ccc(OCC(O)CNCCc2ccccc2)cc1 (centres undefined)	i	i	i	i	-11.3*	-7.1
CSc1nnc(-c2cc(-c3ccc(C)cc3)nc3ccccc23)o1	i	-7.43*	i	i	0.88	-13.7
Cc1noc(C)c1CSc1nc2sc(C)c(C)c2c(=O)n1-c1ccccc1	i	i	i	i	0.59	-6.4
COC(=O)c1ccc(OC(=O)CCN2c3ccccc3Sc3ccccc32)cc1	i	-7.51*	i	i	-0.4	-11.2
CCOC(=O)c1cc2c(=O)n3ccccc3nc2n(Cc2ccco2)c1=NC(=O)c1cccc(OC)c1	7*	i	i	i	-0.78	-21.3
CCOc1ccc(S(=O)(=O)NCc2cccnc2)cc1C(C)C	i	i	i	i	-3.03	-7.8
CC1CCCN(c2ccc(C(=O)Nc3ccc4c(c3)OCO4)cc2[N+](=O)[O-])C1 (centres undefined)	6*	i	i	i	-1.64	-6.8
Fc1cccc(/C=N/Nc2cc(N3CCOCC3)ncn2)c1	i	i	i	i	-0.8	0.7
CCCC(C)NC(=O)COC(=O)c1cc(Br)c(Br)s1 (centres undefined)	i	i	i	i	0.85	-7.9
SMILES	KCNQ1 inh	KCNK9 block	KCNK3 block	KCNQ1 pot	Kir21 block	hERG rescue
O=C(CN(c1cccc(Br)c1)S(=O)(=O)c1ccccc1)N/N=C/c1cc([N+](=O)[O-])ccc1O	16*	i	i	i	-0.02	-19.6
CN1CCN(c2ccc(NC(=O)c3ccc(Br)o3)cc2)CC1	i	i	i	13*	-0.24	1.2
Cc1sc(NC(=O)CN2CCN(c3ccccn3)CC2)c(C#N)c1C	i	i	i	i	-4.45*	-2.3
COc1cccc(CC(NC(C)=O)C(=O)NC2CCN(S(=O)(=O)c3ccc(F)cc3)CC2)c1OC (centres undefined)	i	i	i	i	0.36	-7.2
CCC1(c2ccc(Cl)cc2)NC(=S)N(c2ccc(C)cc2)N1 (centres undefined)	i	i	i	68*	0.11	37.6*
O=C1c2ccccc2C2(c3ccccc3)NCCCN12 (centres undefined)	i	i	i	i	-0.48	-16.4
Cc1ccc(C)c(NC(=S)N2CCN(c3cccc(C(F)(F)F)c3)CC2)c1	i	i	i	i	0.01	-3.9
CCOc1cc(CN2CCC(CO)(Cc3cccc(C(F)(F)F)c3)CC2)ccc1OC	i	i	i	i	0.64	-17.2
COc1ccc([N+](=O)[O-])c(S(=O)(=O)c2ccc(Cl)cc2)n1	i	i	i	i	-4.64*	-7.7
O=C(COC(=O)c1cc(Br)ccc1O)c1ccc(F)cc1	.	.	i	.	.	.
Cc1ccc(NC(=O)Nc2cccn(Cc3c(F)cccc3Cl)c2=O)cc1	i	i	i	i	0.29	-12.1
CC(C)c1ccc(/C=N/n2c(COc3ccccc3)n[nH]c2=S)cc1	i	i	i	16*	1.19	-2.2
N#CCC(=O)N/N=C/c1ccc(N2N=C(c3ccccc3)CC2c2ccccc2)cc1 (centres undefined)	i	i	i	i	0.06	-1.4
CC(C)c1ccc(OCC(=O)NC2CCCC2)cc1	i	i	i	i	-1.04	-7.7
O=C(OCc1cc(Cl)cc2c1OCOC2)c1cccnc1Cl	.	.	i	.	.	.

Source: PubChem (Johns Hopkins Ion Channel Center)
